The list is not random: actives were taken first. Their share in the collection is about 2.1%.
IMP-1 inh = IMP-1 metallo-beta-lactamase inhibitors, primary screen, biochemical, epi-absorbance readout, Pseudomonas aeruginosa enzyme. metallo-beta-lactamase IMP-1 (Pseudomonas aeruginosa). inhibition, % at 5.6 µM. actives 0.45% (n = 290,000). purified IMP-1, nitrocefin hydrolysis, epi-absorbance fluorescence;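 active = inhibition above the mean plus 3 SD of all compounds in the same screening run, cut at about 4.5% in these data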
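Assay system: purified IMP-1; Quantity: IMP-1 0.2 nM before substrate addition; Medium: HEPES buffer pH 7.1 with ZnSO4 and Brij 35; Incubation: 15 min enzyme–compound preincubation, then 25 min nitrocefin reaction, 25 °C; Signal: fluorescence quenching readout, ex 480/em 530 nm; Controls: DMSO with and without IMP-1; Repeats: singlicate testing.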
SUMO HTRF inh = inhibitors of in vitro SUMOylation cascade, primary screen, biochemical, HTRF, uHTS; actives 0.36% (n = 290,000); SUMO-conjugating enzyme UBC9 (Homo sapiens), P63279; inhibition, % at 35 µM; HTRF SUMOylation assay, SAE1/SAE2 + UBC9; AID 2006, 2009; in the data active = inhibition above about 50%, passing the limit was not always enough
Target sequence (P63279 whole entry, looked up): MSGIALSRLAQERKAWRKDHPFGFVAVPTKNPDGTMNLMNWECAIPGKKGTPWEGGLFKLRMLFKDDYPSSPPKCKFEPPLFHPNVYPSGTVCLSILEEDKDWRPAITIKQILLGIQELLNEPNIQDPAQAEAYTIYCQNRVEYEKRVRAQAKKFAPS
NS3 helicase inh = inhibitors of HCV NS3 helicase, primary screen, biochemical, Cy5 molecular beacon fluorescence; Hepatitis C virus NS3 helicase; NS3 helicase DNA unwinding; inhibition, % at 10.9 µM; actives 0.56% (n = 290,000); AID 1800, 2009;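 active = inhibition above the mean of all tested compounds plus 3 SD, set per campaign, cut at about 35% in these data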
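System: Hepatitis C virus NS3 helicase domain fragment enzyme | Reagent: Annealed dual-labelled DNA beacon duplex, ATP-started | Compound dosing: 10.9 µM single point, 0.8% DMSO | Incubation: 1 h reaction at 25 °C, ATP-initiated | Technique: Cy5 fluorescence | Evaluation: Percent inhibition from t60/t0 fluorescence ratio | Benchmarks: Low DMSO, high thioflavine S at 110 µM | Replication: Singlicate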
FID counter = compounds displacing fluorescent DNA intercalator, primary screen, artefact control for HCV NS3 helicase inhibitor project, biochemical, FID fluorescence; DNA fluorescent intercalator displacement; AID 1845, 2009; inhibition, % at 7.9 µM; actives 0.17% (n = 290,000); in the data active = inhibition above about 37%;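 note: higher means more ethidium bromide displaced from hairpin DNA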
VIM-2 inhibitor = VIM-2 metallo-beta-lactamase inhibitors, primary screen, biochemical, epi-absorbance readout, Pseudomonas aeruginosa enzyme. inhibition, % at 5.6 µM. AID 1527, 2009. purified VIM-2, nitrocefin hydrolysis, epi-absorbance fluorescence. actives 0.89% (n = 290,000);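 active = inhibition above the mean of all tested compounds plus 3 SD, cutoff set per screening run, cut at about 7.5% in these data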;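 note: red hydrolysis product quenches plate fluorescence so inhibitors raise well fluorescence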
Of the large screens only hits and unclear results are named; the others gave an inactive call.

O=C(CCCn1c(=S)[nH]c2cc3c(cc2c1=O)OCO3)NCc1ccccc1Cl	IMP-1 inh 14
O=C(O[C@@H]1OC2COC(=O)c3cc(O)c(O)c(O)c3-c3c(cc(O)c(O)c3O)C(=O)O[C@@H]([C@H]1O)[C@@H]2O)c1cc(O)c(O)c(O)c1	IMP-1 inh 8.8, SUMO HTRF inh 88.6
COc1ccc(C2=Nn3c(nnc3-c3ccco3)SC2)cc1	VIM-2 inhibitor 9.8
Cc1ccc(N=Cc2c(O)c3ccccc3n(C)c2=O)cc1	none
Cc1ccc(S(=O)(=O)N2CCN(c3ccnc4cc(Cl)ccc34)CC2)cc1	VIM-2 inhibitor 10
O=c1oc2ccccc2nc1/C=C(O)/C=C/c1ccc(F)cc1	FID counter 40.0
COc1ccc(C(=O)Nc2nnc(SCC(=O)NCc3ccco3)s2)c(OC)c1	VIM-2 inhibitor 11
COc1ccc(-c2cc(C(=O)Nc3cc(C)ccc3O)no2)cc1	none
c1ccc(-c2nc(NCCCN3CCOCC3)c3ccccc3n2)cc1	FID counter 55, VIM-2 inhibitor 10
CC(=O)c1ccc(NC(=O)CNCC(c2ccccc2)N(C)C)cc1 (stereo not given)	none
O=C(NC(=S)Nc1cccc(S(=O)(=O)NC2=NCCC2)c1)c1cc(-c2ccco2)nc2ccccc12	none
O=C(NCCCn1ccnc1)c1ccc(N2CCCCC2)c([N+](=O)[O-])c1	none
CCCCNC(=O)OCC(CC)NC(=O)OCC(C)C (stereo not given)	IMP-1 inh 8.7
CN(/N=C/c1cc(Cl)ccc1O)C1=NS(=O)(=O)c2ccccc21	VIM-2 inhibitor 10.1
Cc1cccc2sc(NC(=O)C3CSC4(C)CCC(=O)N34)nc12 (stereo not given)	none
Cc1c(C(=O)Nc2ccc(S(N)(=O)=O)cc2)oc2ccc(Cl)cc12	none
CCCOC(=O)c1c(-c2ccc(C)cc2C)csc1NC(=O)C1C2CCC(O2)C1C(=O)O (stereo not given)	none
Cn1c(SCC(=O)n2c3c(c4ccccc42)CCCC3)nnc1-c1ccccc1	VIM-2 inhibitor 8.7
O=C(O)/C=C/c1ccc([N+](=O)[O-])o1	none
O=C(Nc1cccc2c1C(=O)NC2=O)c1cccc(N2C(=O)CCC2=O)c1	IMP-1 inh 8.8
O=C(Nc1cccnc1)/C(N=Nc1cccnc1)=C(\O)c1ccccc1	VIM-2 inhibitor 10
O=C(Nc1cccc(S(=O)(=O)NC2=NCCC2)c1)c1cc(-c2ccco2)nc2ccccc12	SUMO HTRF inh 85.6, NS3 helicase inh 44.8
CCCC(=O)OCCNc1cc(SCc2ccco2)c2nonc2c1[N+](=O)[O-]	SUMO HTRF inh 90
CCN(CC)c1ccc2cc(-c3nnc(-c4ccc(Br)cc4)o3)c(=O)oc2c1	none (no result: SUMO HTRF inh)
CCCN(CCC)CCCNC(=O)c1ccc2c(Cl)c3c(nc2c1)CCC3	VIM-2 inhibitor 9.6
O=C(O)c1ccc(CN2C(=O)c3cccc4c([N+](=O)[O-])ccc(c34)C2=O)cc1	none
NS(=O)(=O)c1cccc(NC(=O)COC(=O)Cc2ccc(S(=O)(=O)N3CCCCC3)s2)c1	IMP-1 inh 5.6
CC1CCCC2(C1)NC(=S)N(c1ccccc1)N2 (stereo not given)	none
O=C(NCCCN1CCCC1)c1ccc(CSCc2cccc(Cl)c2)o1	none
COC(=O)c1ccccc1NC(=O)c1sc(N)nc1C	VIM-2 inhibitor 10
CCc1nn(CC(=O)NCCCN(C)Cc2ccccc2)c(=O)c2cc3sc(C)cc3n12	VIM-2 inhibitor 9.0
CC(C)C1Nc2ccc(S(N)(=O)=O)cc2C2C=CCC21 (stereo not given)	none
CC(C)CNC(=O)c1ccccc1N(Cc1ccccc1)S(C)(=O)=O	none
CC(C)=CCc1c(O)cc2oc3c(CC=C(C)C)c(O)c(O)c(CC=C(C)C)c3c(=O)c2c1O	SUMO HTRF inh 50 (no result: IMP-1 inh, NS3 helicase inh, FID counter, VIM-2 inhibitor)
O=C(OCCNc1nc(-c2ccccc2)nc2ccccc12)c1ccncc1	VIM-2 inhibitor 9.6
O=C(N/N=C/c1sc(=O)n(Cc2ccc(Br)cc2)c1Cl)c1ccco1	IMP-1 inh 23.9
CC(=O)c1ccc(NC(=O)CCS(=O)(=O)c2ccc3c(c2)n(C)c(=O)c(=O)n3C)cc1	none
COC(=O)c1ccc(NC(=O)c2ccc(C)cc2)o1	IMP-1 inh 5.5

Source: PubChem (several laboratories)
